We go through one compound from ChEMBL document CHEMBL4334552, “Discovery of BMS-986260, a Potent, Selective, and Orally Bioavailable TGFβR1 Inhibitor as an Immuno-oncology Agent” (ACS Med Chem Lett, 2020).

Data set [1] is described as follows: Total AUC in Balb/C mouse at 5 mg/kg, iv. The arrangement: dose 5 mg/kg, route intravenous, time AUCmax. It is filed as ADME, organism-based. The following applies: in vivo. Put shortly:
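Male Balb/C mice (n = 3) dosed iv at 5 mg/kg and po at 10 mg/kg. Vehicle was 70% 25 mM acetate buffer pH 4.0, 5% ethanol and 25% PEG 400.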

A short description of data set [2]: Half life in dog liver microsomes in presence of NADPH. It is filed as ADME, Canis lupus familiaris, Microsome.
The target in data set [3] is T1, TGF-beta receptor type-1 (Homo sapiens, UniProt P36897).
T1 sequence (P36897 whole entry): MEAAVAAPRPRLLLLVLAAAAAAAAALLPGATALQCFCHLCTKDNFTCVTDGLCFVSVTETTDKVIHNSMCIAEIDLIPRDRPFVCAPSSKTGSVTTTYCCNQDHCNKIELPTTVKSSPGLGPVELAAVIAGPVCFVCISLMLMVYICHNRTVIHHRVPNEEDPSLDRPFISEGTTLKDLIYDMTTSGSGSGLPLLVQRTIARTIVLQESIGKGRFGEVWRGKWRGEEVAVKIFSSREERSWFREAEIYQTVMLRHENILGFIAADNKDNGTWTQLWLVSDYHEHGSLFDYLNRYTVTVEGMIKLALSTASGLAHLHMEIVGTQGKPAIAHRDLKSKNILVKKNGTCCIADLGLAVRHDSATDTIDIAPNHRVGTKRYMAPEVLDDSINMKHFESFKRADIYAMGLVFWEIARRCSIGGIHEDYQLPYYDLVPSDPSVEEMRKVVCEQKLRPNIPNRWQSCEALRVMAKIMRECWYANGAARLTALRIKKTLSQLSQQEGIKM
The data set is described as follows: Inhibition of TGFBR1 in TGFbeta-stimulated human NHLF cells assessed as reduction in SMAD2 nuclear translocation.

Data set [4] in a line: Protein binding in dog serum assessed as unbound fraction. It is filed as ADME, cell-free, Canis lupus familiaris.
Data set [5] in a line: Half life in mouse liver microsomes in presence of NADPH. It is filed as ADME, Microsome. For orientation: Liver microsomes are a subcellular fraction often used to study metabolism.
A short description of data set [6]: Half life in dog hepatocytes. It is filed as ADME, cell-based, Canis lupus familiaris, Hepatocyte.
Data set [7] has as its target T2, Cytochrome P450 1A2 (Homo sapiens, UniProt P05177).
T2 sequence (P05177 whole entry): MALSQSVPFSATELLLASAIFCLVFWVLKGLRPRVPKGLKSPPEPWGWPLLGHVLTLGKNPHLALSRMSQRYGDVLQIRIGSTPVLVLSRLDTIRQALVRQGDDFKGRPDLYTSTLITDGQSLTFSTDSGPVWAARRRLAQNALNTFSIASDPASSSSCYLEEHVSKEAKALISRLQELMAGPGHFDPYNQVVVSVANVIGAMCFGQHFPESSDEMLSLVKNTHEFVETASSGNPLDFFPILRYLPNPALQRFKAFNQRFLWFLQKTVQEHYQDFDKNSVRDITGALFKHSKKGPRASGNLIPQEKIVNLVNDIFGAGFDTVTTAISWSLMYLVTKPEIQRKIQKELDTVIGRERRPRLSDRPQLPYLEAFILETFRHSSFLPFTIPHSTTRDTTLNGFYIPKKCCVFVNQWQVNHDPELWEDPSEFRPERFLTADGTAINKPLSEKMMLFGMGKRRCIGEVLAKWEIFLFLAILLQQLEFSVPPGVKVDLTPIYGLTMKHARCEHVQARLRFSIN
As to the kind of experiment: Inhibition of recombinant CYP1A2 (unknown origin). It is filed as ADME.

Data set [8] has as its target T3, Cytochrome P450 2C8 (Homo sapiens, UniProt P10632).
T3 sequence (P10632 whole entry): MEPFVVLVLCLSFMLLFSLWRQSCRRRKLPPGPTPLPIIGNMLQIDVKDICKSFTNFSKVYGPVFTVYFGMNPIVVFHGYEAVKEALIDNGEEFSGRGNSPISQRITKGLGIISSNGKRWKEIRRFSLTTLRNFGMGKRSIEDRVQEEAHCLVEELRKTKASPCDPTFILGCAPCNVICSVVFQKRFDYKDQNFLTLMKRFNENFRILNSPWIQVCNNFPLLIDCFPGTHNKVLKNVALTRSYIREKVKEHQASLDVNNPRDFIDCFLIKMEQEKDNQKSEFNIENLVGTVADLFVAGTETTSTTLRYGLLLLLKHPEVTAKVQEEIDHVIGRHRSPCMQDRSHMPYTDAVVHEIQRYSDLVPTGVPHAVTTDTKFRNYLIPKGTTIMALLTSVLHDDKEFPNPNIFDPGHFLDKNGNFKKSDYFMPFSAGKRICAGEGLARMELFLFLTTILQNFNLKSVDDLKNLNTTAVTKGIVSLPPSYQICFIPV
The data set is described as follows: Inhibition of recombinant CYP2C8 (unknown origin). The class given is ADME.

For data set [9], the target named is Cytochrome P450 2C9 (Homo sapiens, UniProt P11712). As to the kind of experiment: Inhibition of recombinant CYP2C9 (unknown origin). It is filed as ADME.
In data set [10] the target is T4, Cytochrome P450 2C19 (Homo sapiens, UniProt P33261). As to the kind of experiment: Inhibition of recombinant CYP2C19 (unknown origin). It is filed as ADME.
Data set [11] has as its target Cytochrome P450 2D6 (Homo sapiens, UniProt P10635). As to the kind of experiment: Inhibition of recombinant CYP2D6 (unknown origin). The class given is ADME.
The target in data set [12] is T5, PXR (Homo sapiens, UniProt O75469).
T5 sequence (O75469 whole entry): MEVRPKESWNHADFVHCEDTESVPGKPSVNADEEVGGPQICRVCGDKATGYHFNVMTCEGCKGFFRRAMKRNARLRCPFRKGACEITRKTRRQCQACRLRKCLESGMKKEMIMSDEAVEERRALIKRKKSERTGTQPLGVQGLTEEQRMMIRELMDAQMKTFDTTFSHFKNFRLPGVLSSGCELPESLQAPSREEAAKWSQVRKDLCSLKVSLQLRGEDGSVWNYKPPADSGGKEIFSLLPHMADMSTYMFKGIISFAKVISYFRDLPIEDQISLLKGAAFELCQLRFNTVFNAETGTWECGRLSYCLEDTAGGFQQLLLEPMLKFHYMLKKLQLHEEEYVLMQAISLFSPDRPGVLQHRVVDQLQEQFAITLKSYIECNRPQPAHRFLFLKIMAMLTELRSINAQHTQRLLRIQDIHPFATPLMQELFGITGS
As to the kind of experiment: Activation of PXR (unknown origin) relative to control.

Data set [13] is described as follows: Aqueous solubility of the compound at pH 6.5. The class given is physicochemical. The following applies: aqueous solution, read-out: solubility.
Data set [14] has as its system Mus musculus. As to the kind of experiment: Antitumor activity in compound-mediated tumor cured C57Bl/6 mouse allografted with mouse MC38 cells assessed as tumor growth following rechallenge with newly implanted mouse LL2 cells treated at 3.75 to 15 mg/kg, po qd for 28 days and cotreated with anti-PD1 at 10 mg/kg, ip every 4 days for 3 doses prior to LL2 cells rechallenge by digital caliper analysis. The class given is functional, organism-based. Summed up: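 Mice cured by oral dosing plus anti-PD-1 (10 mg/kg IP, every 4 days, three doses) were re-implanted with MC38 or LL2 cells. Tumor growth was compared with naive mice.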

Data set [15] in a line: Cardiovascular toxicity in rat assessed as aortic pathology at 1 mg/kg, po for 10 days. The class given is organism-based. The settings on record: in vivo, 240 h. Summed up: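 Exploratory toxicology studies of 10 days with daily oral dosing in rats and dogs. Cardiovascular findings, including valvulopathy and aortic pathology, were assessed.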
For data set [16], the target named is T4, Cytochrome P450 2C19. The data set is described as follows: Induction of recombinant CYP2C19 (unknown origin) up to 24 microM. The following applies: recombinant enzyme. It is filed as ADME.
Data set [17] concerns the target Cytochrome P450 3A4 (Homo sapiens, UniProt P08684). The data set is described as follows: Induction of recombinant CYP3A4 (unknown origin) up to 24 microM. The following applies: recombinant enzyme. The class given is ADME.

Values after ≈ are worked out from the molar mass of the structure shown. Active and inactive are the calls of the source. The rule behind the calls is not given here.

T4 sequence (P33261 whole entry): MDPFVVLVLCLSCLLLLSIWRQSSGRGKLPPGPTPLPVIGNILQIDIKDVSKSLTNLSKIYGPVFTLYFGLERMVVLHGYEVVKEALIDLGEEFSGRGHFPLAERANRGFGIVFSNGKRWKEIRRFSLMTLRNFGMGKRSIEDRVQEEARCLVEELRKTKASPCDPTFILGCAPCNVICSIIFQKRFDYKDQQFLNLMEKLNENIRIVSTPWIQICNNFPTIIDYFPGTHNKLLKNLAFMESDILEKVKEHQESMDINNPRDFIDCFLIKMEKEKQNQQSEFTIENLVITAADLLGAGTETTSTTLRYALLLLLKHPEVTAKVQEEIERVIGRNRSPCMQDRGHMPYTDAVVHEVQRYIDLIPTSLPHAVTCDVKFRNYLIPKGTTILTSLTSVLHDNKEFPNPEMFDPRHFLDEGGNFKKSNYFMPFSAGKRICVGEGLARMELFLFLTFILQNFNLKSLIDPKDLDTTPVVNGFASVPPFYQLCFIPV
Cytochrome P450 2D6, sequence (P10635 whole entry): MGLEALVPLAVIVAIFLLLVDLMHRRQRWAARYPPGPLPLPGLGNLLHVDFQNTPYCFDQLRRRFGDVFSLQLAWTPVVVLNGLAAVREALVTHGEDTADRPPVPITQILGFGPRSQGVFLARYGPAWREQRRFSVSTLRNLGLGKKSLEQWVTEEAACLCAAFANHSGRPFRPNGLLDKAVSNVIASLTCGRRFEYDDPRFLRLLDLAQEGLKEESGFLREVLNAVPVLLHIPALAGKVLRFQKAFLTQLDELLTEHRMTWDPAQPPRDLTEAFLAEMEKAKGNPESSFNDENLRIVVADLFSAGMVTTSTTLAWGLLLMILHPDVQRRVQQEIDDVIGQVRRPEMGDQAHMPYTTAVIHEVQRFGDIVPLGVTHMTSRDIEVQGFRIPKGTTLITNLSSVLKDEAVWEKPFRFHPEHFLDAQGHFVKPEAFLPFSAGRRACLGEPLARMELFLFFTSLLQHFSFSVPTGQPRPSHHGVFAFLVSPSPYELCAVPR
Cytochrome P450 3A4, sequence (P08684 whole entry): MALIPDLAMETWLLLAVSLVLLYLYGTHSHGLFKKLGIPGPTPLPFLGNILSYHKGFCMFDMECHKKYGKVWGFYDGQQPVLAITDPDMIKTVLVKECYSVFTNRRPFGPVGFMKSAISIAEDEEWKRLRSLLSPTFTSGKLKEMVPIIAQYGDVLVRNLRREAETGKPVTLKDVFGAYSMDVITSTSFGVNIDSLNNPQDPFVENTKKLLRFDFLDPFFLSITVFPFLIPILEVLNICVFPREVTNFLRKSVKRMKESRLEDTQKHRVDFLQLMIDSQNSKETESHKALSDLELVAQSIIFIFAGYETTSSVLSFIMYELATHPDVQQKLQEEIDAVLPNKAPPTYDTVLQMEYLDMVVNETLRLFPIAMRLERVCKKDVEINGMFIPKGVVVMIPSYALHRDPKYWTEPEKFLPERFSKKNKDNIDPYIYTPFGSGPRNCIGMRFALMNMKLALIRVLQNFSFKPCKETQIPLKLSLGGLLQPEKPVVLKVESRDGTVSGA
Cytochrome P450 2C9, sequence (P11712 whole entry): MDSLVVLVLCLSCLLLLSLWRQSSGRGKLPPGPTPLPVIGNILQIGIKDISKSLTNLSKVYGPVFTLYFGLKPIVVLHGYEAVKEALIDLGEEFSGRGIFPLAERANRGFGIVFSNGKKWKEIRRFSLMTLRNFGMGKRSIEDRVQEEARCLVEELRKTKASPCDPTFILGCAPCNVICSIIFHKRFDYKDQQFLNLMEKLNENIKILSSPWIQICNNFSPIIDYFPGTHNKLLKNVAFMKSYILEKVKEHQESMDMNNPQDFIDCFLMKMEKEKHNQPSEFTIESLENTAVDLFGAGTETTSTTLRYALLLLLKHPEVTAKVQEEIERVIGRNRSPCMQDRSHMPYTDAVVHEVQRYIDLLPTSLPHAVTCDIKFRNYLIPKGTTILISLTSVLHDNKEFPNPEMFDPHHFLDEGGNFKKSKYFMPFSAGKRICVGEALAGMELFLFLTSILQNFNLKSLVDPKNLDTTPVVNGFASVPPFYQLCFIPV

For orientation: AUC means concentration integrated over time. The low end stands for low exposure, the high end for high exposure. In general, half-life refers to how long it takes for the measured level to halve. The IC50 is the midpoint of a concentration-inhibition curve. The term fraction unbound denotes free concentration divided by total concentration. As a reminder, the Emax is the maximal effect, on the per cent scale that the assay sets. A word on the solubility: it is the dissolved amount per volume that the medium holds. `N#Cc1cnc2ccc(-c3c(-c4ccc(F)c(Cl)c4)ncn3CCO)nn12` came in with an area under the curve (AUC) in [1] of 26.3 µM·h. The values for the half-life in data set [2], in data set [5] and in [6] were 37 min, 28 min and 62 min, respectively. For the same compound, the IC50 in data set [3] was 190 nM; in data set [7], more than 20 µM; in data set [8], more than 20 µM; in data set [9] it was more than 20 µM; in [10] it was more than 20 µM; in data set [11], more than 20 µM. Moreover, the fraction unbound in data set [4] came to 0.13. Also, the Emax in data set [12] was 44%. For the same compound, the solubility in data set [13] worked out at 47 µg/mL (≈ 123 µM). In addition, the outcome in data set [14] was inactive. For the same compound, the Activity result is “Toxic” in data set [15], “Not Active” in data set [16] and “Not Active” in [17].
